Results reported in ChEMBL document CHEMBL1629417, “Benzophenones and biflavonoids from Rheedia edulis” (J Nat Prod, 2010).

What was measured:
[1] = test system: Radical scavenging activity; assay: Antioxidant activity assessed as DPPH radical scavenging activity; format: functional
Method in brief: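 Follows a previously described method. Trolox and gallic acid serve as reference antioxidants. Scavenging is expressed as percent inhibition of DPPH relative to DMSO-treated controls, and IC50 values are derived from it.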

[2] = Antioxidant activity assessed as ABTS radical scavenging activity; format: functional
Method in brief: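 Based on the Re et al. ABTS radical cation decolorization method, with modifications. Trolox and gallic acid serve as reference antioxidants. Percent inhibition of ABTS is calculated as in the DPPH assay, relative to DMSO-treated controls, and IC50 values are derived from it.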

SMILES | IC50 [1] [µM] | IC50 [2] [µM]
CC(C)=CC[C@H]1C[C@]2(CC=C(C)C)C(=O)[C@@](CC=C(C)C)(C(=O)C(C(=O)c3ccccc3)=C2O)C1(C)C [6-EPI-CLUSIANONE] | 766 | 287
O=C(O)c1cc(O)c(O)c(O)c1 [GALLIC ACID] | 33.9 | 19.8
Cc1c(C)c2c(c(C)c1O)CCC(C)(C(=O)O)O2 (stereo unspecified) [TROLOX] | 70.8 | 48.4
